From ChEMBL document CHEMBL4152320, “Discovery and development of novel salicylate synthase (MbtI) furanic inhibitors as antitubercular agents” (Eur J Med Chem, 2018)
In brackets after ≈: the same amount, converted by molar mass. Activity calls are given as the source filed them. The calls are words filed in the database; no cut-off is given here.

Assays:
[1] = tested on: Mycobacterium tuberculosis; assay: Inhibition of Mycobacterium tuberculosis salicylate synthase expressed in Escherichia coli BL21(DE3) assessed as residual activity at 100 uM using chorismic acid as substrate in presence of NADH by l-lactic dehydrogenase enzyme coupled assay relative to control
[2] = tested on: Mycobacterium tuberculosis; assay: Inhibition of Mycobacterium tuberculosis salicylate synthase expressed in Escherichia coli BL21(DE3) using chorismic acid as substrate in presence of BSA by l-lactic dehydrogenase enzyme coupled assay
Outline: (§1)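 IC50 at subsaturating chorismic acid (50 µM) via LDH-coupled NADH assay, 37 °C, 50 mM HEPES pH 8.0, 10 mM MgCl2, 10-20 µM MbtI; activity at varied inhibitor fitted to A[I] = A[0]×(1−[I]/([I]+IC50)). Aggregation controls run with BSA or Triton X-100 added (line 8 BSA, line 11 Triton).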

[3] = Competitive inhibition of Mycobacterium tuberculosis salicylate synthase expressed in Escherichia coli BL21(DE3) using varying levels of chorismic acid as substrate in presence of NADH by l-lactic dehydrogenase enzyme coupled assay
Outline: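 Ki by competitive-inhibition fit of MbtI activity across varied CHA (10-500 µM range used for kinetics) and inhibitor levels (0, 5, 10, 20, 50, 100 µM). Coupled lactate dehydrogenase assay at 37 °C: 50 mM HEPES pH 8.0, 0.2 mM NADH, 10 mM MgCl2, 3 U LDH, 10-20 µM MbtI; reactions started with CHA; triplicate.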

[4] = tested on: Mycobacterium tuberculosis; assay: Antimycobacterial activity against Mycobacterium tuberculosis H37Rv; type: functional
Outline: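 MIC99 vs M. tuberculosis H37Rv on solid medium. Single colony grown in 7H9 + 10% OADC at 37 °C to exponential phase (~10^8 CFU/mL), diluted to ~10^6 CFU/mL, about 1 µL streaked onto plates with two-fold serial compound dilutions; MIC = lowest concentration inhibiting growth; triplicate.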

[5] = tested on: Mycobacterium tuberculosis; assay: Inhibition of Mycobacterium tuberculosis salicylate synthase expressed in Escherichia coli BL21(DE3) using chorismic acid as substrate in presence of Triton-X-100 by l-lactic dehydrogenase enzyme coupled assay; outline: as §1
[6] = tested on: Mycobacterium tuberculosis; assay: Inhibition of Mycobacterium tuberculosis salicylate synthase expressed in Escherichia coli BL21(DE3) using chorismic acid as substrate in presence of DTT by l-lactic dehydrogenase enzyme coupled assay
Outline: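 IC50 with 100 µM DTT present, to probe cysteine reactivity; LDH-coupled assay at 37 °C with 50 µM chorismic acid, 50 mM HEPES pH 8.0, 0.2 mM NADH, 10 mM MgCl2, 10-20 µM MbtI; fitted to single-site IC50 equation.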

[7] = Inhibition of Mycobacterium tuberculosis salicylate synthase expressed in Escherichia coli BL21(DE3) using chorismic acid as substrate in presence of NADH by l-lactic dehydrogenase enzyme coupled assay; outline: as §1

**Q.** Which Activity [1] does the source give for `O=C(O)c1ccc(-c2ccccc2)o1` here?
**A.** 102%

**Q.** For `O=C(O)c1ccc(-c2ccc([N+](=O)[O-])cc2)o1`, which inhibition [2] is on record?
**A.** Active

**Q.** And the Activity [1]?
**A.** 18.2%

**Q.** And the Ki [3]?
**A.** 5.3 µM

**Q.** And the MIC99 [4]?
**A.** 156 µM (≈ 36.4 µg/mL)

**Q.** And the inhibition [5]?
**A.** Active

**Q.** What about the inhibition [6] of the same compound?
**A.** Active

**Q.** Which IC50 [7] does the source give for `C/C=C(\Oc1cccc(C(=O)O)c1O)C(=O)O` here?
**A.** 11.6 µM

**Q.** Which Activity [1] does the source give for `O=C(O)c1ccc(-c2ccccc2Cl)o1` here?
**A.** 92.4%

**Q.** For `O=C(O)c1ccc(-c2ccc(C(F)(F)F)cc2)o1`, which Activity [1] is on record?
**A.** 66.3%

**Q.** Which Activity [1] does the source give for `N#Cc1ccc(-c2ccc(C(=O)O)o2)cc1` here?
**A.** 126%

**Q.** For `CS(=O)(=O)c1ccc(-c2ccc(C(=O)O)o2)cc1`, which Activity [1] is on record?
**A.** 98.5%

**Q.** With `O=C(O)c1cccc(-c2ccc([N+](=O)[O-])cc2)c1` as the compound, how does the Activity [1] read?
**A.** 36.8%

**Q.** Which Activity [1] does the source give for `Cc1nc(C(C)NC(=O)c2ccoc2)sc1C(=O)O` (stereo unspecified) here?
**A.** 109%

**Q.** With `O=C(O)c1ccc([N+](=O)[O-])cc1Cl` as the compound, how does the Activity [1] read?
**A.** 89.3%

**Q.** Which Activity [1] does the source give for `COC(=O)c1ccc(-c2ccc([N+](=O)[O-])cc2)o1` here?
**A.** 71.1%

**Q.** With `O=C(O)c1ccc(-c2ccc(O)cc2)o1` as the compound, how does the Activity [1] read?
**A.** 96.3%

**Q.** For `O=C(O)c1ccc(-c2ccc(C(=O)O)o2)cc1`, which Activity [1] is on record?
**A.** 92.4%

**Q.** With `O=C(O)c1ccc(-c2cccc([N+](=O)[O-])c2)o1` as the compound, how does the Activity [1] read?
**A.** 50.2%

**Q.** Which Activity [1] does the source give for `O=C(O)c1ccc(-c2ccc(-c3nn[nH]n3)cc2)o1` here?
**A.** 104%

**Q.** What does the source list for `COc1ccc([N+](=O)[O-])cc1S(=O)(=O)Nc1cccc(C(=O)O)c1`?
**A.** Activity [1]: 38.4%; IC50 [7]: 77.6 µM

**Q.** Which Activity [1] does the source give for `O=C(O)c1ccc(-c2ccc3c(c2)COC3=O)o1` here?
**A.** 58%

**Q.** With `COc1ccc(C(=O)O)cc1OCc1ccncc1` as the compound, how does the Activity [1] read?
**A.** 104%

**Q.** For `O=C(O)c1ccc(-c2ccc([N+](=O)[O-])cc2Cl)o1`, which Activity [1] is on record?
**A.** 21.3%

**Q.** And the IC50 [7]?
**A.** 21.1 µM

**Q.** Which Activity [1] does the source give for `O=C(O)c1ccc(-c2ccncc2)o1` here?
**A.** 45%

**Q.** With `O=C(O)c1ccc(-c2ccc3nonc3c2)o1` as the compound, how does the Activity [1] read?
**A.** 46.8%

**Q.** For `O=C(O)c1ccc(-c2ccccc2[N+](=O)[O-])o1`, which Activity [1] is on record?
**A.** 55.1%

**Q.** For `NS(=O)(=O)c1ccc(-c2ccc(C(=O)O)o2)cc1`, which Activity [1] is on record?
**A.** 84.6%

**Q.** For `Cc1cc(C(=O)O)c2ccc(F)cc2n1`, which Activity [1] is on record?
**A.** 101%
